Reference: article PMC10650344 (RSC Medicinal Chemistry, 2023)
Values after ≈ are worked out from the molar mass of the structure shown.

Key:
[1] = tested on: differentiated SHSY-5Y cells; assay: Genotoxicity analysis by Hoechst 33258 fluorescent nuclear staining; format: cell-based, human; conditions: for genotoxic properties on the differentiated SHSY-5Y cells: 100 μg mL^−1; for Mean NA/1000 cells ± SD: 100 μg mL^−1, 24 h, nuclear abnormalities
Outline: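 SH-SY5Y differentiated with 10 μM retinoic acid for 8 days (medium refreshed every 2 days), then 25 nM BDNF for 5 days. Test compound applied for 24 h. Cells washed in PBS, fixed in 4% paraformaldehyde at 4 °C for 30 min, then stained with Hoechst 33258 (1 mM) for 5 min at room temperature. Micronuclei, lobbed and notched nuclei scored by fluorescence microscopy in 1000 cells per treatment, in triplicate.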

[2] = log P by shake-flask method; format: physicochemical; conditions: n-octanol/phosphate buffer solution (PBS), pH 7.4
Outline: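 Shake-flask partition. About 5 mg of test compound dissolved in 1 mL n-octanol and mixed with an equal volume of PBS, pH 7.4. Mixture inverted 200 times over 5 min, then left 30 min to separate. Each phase assayed by HPLC (C18, 250 × 4.6 mm, isocratic H₂O/ACN + 0.1% TFA, 1 mL min⁻¹). log P taken from the concentration ratio of unionized compound between the phases.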

[3] = tested on: differentiated SHSY-5Y cells; assay: MTT cell viability; format: cell-based, human; conditions: 12.5–100 μg mL^−1, 24 h
Outline: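 Neuron-like cultures made by differentiating SH-SY5Y with 10 μM retinoic acid for 8 days, then 25 nM BDNF for 5 days. Cells incubated 24 h with test compound at 12.5–100 μg mL⁻¹. Controls: untreated cells, and cells given 1.0% Triton X-100. MTT (5 mg mL⁻¹ solution) added for 3 h at 37 °C, formazan dissolved in DMSO, absorbance read at 570 nm. Three independent experiments, mean ± SD.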

[4] = Experimental water solubility by HPLC; format: physicochemical
[5] = tested on: differentiated SHSY-5Y cell cultures; format: cell-based, human; conditions: compound 50 μg mL^−1, Aβ1–42 20 μM, 24 h
Outline: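 AD model: SH-SY5Y cells differentiated with retinoic acid then BDNF, then exposed to 20 μM Aβ1–42 (fibrillised 24 h in medium). 10⁵ cells seeded; Aβ1–42 with or without test compound (25 or 50 μg mL⁻¹) for 24 h. Cells trypsinised 3 min at 37 °C, spun 500 × g 5 min, stained in binding buffer with Annexin V-FITC and propidium iodide 5 min at room temperature, then analysed by flow cytometry.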

Aβ1–42 aggregation = format: cell-based, human; conditions: Congo red staining, experimental AD model
Outline: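 Differentiated SH-SY5Y cells (retinoic acid, then BDNF) given 20 μM pre-fibrillised Aβ1–42 with test compound. Cells then fixed with 4% paraformaldehyde in PBS at 4 °C for 30 min and PBS-washed. Congo red (1 μM) added for 1 h in the dark, followed by three PBS washes. Bound dye extracted with DMSO, with absorbance read at 497 nm.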

SMILES | genotoxic properties on the differentiated SHSY-5Y cells [1] | Mean NA/1000 cells ± SD [1] [NA/1000 cells] | logP [2] | cytotoxic effect on the differentiated SHSY-5Y cells (MTT cell viability) [3] | solubility [4] [µg/mL] | reduction of the apoptotic cell death ratio [5] [%] | preventive activity against Aβ1–42 aggregation (Aβ1–42 aggregation)
Brc1ccc(-c2csc(/C=C/c3ccccc3)n2)cc1 [6e, (E)-4-(4-Bromophenyl)-2-styrylthiazole] | did not enhance the genotoxic properties | 0.017 | 4.87 | no cytotoxic effect | 0.0175 (≈ 0.0511 µM) |  | 
COc1ccc(/C=C/c2nc(-c3ccc(OC)cc3)cs2)cc1 [6i, (E)-4-(4-Methoxyphenyl)-2-(4-methoxystyryl)thiazole] | did not enhance the genotoxic properties | 0.017 | 4.18 | no cytotoxic effect | 0.0719 (≈ 0.222 µM) | 30 | over 80%
